Assay outcomes (PubChem)
Neddylation inh = inhibitors of cullin neddylation, primary screen, biochemical, TR-FRET, uHTS, NAE and Ubc12 | hit rate 0.58% among 360,000 | AID 651699, 2012 | inhibition, % at 25 µM | NEDD8-conjugating enzyme Ubc12 (Homo sapiens) + NEDD8-activating enzyme E1 regulatory …; in the data active means inhibition above about 36%
HIF activator = HIF pathway transcriptional activators, primary screen, cell-based, U2OS HRE-luciferase, luminescence; activation, % at 7.5 µM (by protocol); AID 1910, 2009; hit rate 0.32% among 300,000; U2OS HRE-luciferase reporter; normalized: DMSO 0%, desferrioxamine 100%;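 active means mean activation of at least 10% of the iron chelator positive control signal, with at least half of replicates also reaching 10%; inconclusive means mean and replicate majority disagree about reaching 10%; inactive means mean and most replicates under 10%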
procasp3 activ = activators of human procaspase-3 D3A mutant, primary screen, biochemical, absorbance, PC-3 D3A mutant, single concentration | activation, % at 8.5 µM | AID 463141, 2010 | recombinant procaspase-3 D3A, Ac-DEVD-pNA absorbance 405 nm | Caspase-3 (Homo sapiens), P42574 | hit rate 0.11% among 330,000;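 active means activation above the mean of all tested compounds plus 3 SD, cut at about 21% in these data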
Target sequence (P42574 whole entry D9A/D28A/D175A): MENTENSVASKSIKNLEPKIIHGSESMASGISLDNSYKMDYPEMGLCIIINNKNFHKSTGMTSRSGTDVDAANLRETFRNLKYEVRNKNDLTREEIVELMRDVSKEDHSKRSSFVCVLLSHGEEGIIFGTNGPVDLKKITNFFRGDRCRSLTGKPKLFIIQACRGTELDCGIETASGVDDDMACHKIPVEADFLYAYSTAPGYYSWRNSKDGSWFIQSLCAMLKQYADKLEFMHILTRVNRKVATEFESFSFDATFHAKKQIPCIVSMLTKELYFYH
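Test system: Procaspase-3 D3A mutant, all three cleavage aspartates alanine | Dosing: Single dose, 8.5 µM nominal compound, 0.8% DMSO | Schedule: 1 h preincubation, 2 h reaction | Technique: 405 nm absorbance of p-nitroaniline, reads at 0 and 120 min | Repeats: One well per compound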
procasp7 counter = procaspase-7 activators, primary screen, counter-screen for procaspase-3 activator project, biochemical, absorbance, HTS, human. activation, % at 8.5 µM. AID 463210, 2010. hit rate 0.093% among 330,000. recombinant procaspase-7, Ac-DEVD-pNA absorbance 405 nm; D23A/D198A/D206A triple mutant, cannot self-cleave; scale: DMSO 0, 5 µM enzyme 100;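 active means percent activation above the screen-wide mean plus 3 SD, cut at about 25% in these data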
Target sequence (P55210 whole entry D23A/D198A/D206A): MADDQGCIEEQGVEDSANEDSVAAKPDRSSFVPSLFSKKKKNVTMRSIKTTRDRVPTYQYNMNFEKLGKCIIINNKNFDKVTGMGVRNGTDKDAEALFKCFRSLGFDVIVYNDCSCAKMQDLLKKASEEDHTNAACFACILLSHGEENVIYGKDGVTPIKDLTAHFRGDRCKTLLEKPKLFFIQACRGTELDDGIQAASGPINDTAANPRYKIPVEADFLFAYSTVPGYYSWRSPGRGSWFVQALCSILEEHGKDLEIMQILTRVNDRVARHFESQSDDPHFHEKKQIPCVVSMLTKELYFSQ
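Assay system: Uncleavable procaspase-7 mutant enzyme | Input: 2 µM procaspase-7 mutant as dispensed | Timing: 1 h compound preincubation, 2 h substrate cleavage, 25 °C | Repeats: One well per compound | Control set: DMSO wells as 0%, DMSO with 5 µM added PC-7 as 100% | Technique: Epi-absorbance of released pNA at 405 nm, two timepoints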
GAA850 FXN act = FXN promoter activators, primary screen, cell-based, luciferase luminescence, HEK293 lucGAA850. activation, % at 6 µM. hit rate 0.56% among 360,000. HEK293 lucGAA850 FXN promoter luciferase reporter, 24 h; percent of 10 µM SAHA response;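 active means activation above the average of all compounds screened plus 3 SD, cutoff fixed separately per campaign, cut at about 7.5% in these data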
Calb FLC = C. albicans growth inhibition with fluconazole, primary screen, CaCi-2 strain, Alamar Blue fluorescence; C. albicans CaCi-2 + fluconazole, 48 h; growth inhibition, % (test concentration not listed); AID 1979, 2009; hit rate 0.57% among 300,000;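 active means growth inhibition above about 58% in most replicates, limit read from the data, passing the limit was not always enough; inconclusive means exactly half the replicates above a set limit; inactive means most replicates below a set limit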;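 further: all wells also contain fluconazole at 8 µg/ml as a sub-toxic cotreatment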
Neddyl inh conf = blockade of NEDD8 conjugation to cullin – biochemical, TR-FRET, single concentration, confirmation; shares compounds with Neddylation inh; TR-FRET cullin neddylation biochemical assay; calls only at 25 µM; hit rate 13% among 1,800; AID 652217, 2013; in the data active means inhibition above about 40%;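 further: neddylation substrate is the cullin 1 ring ligase complex with SKP2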
Numbers stand for hits; – = inactive; ? = inconclusive; · = no result given; + = active, no number. Shown are actives, neighbours in structure and some others; about 1.9% of the full set was active somewhere.

SMILES	Neddylation inh	HIF activator	procasp3 activ	procasp7 counter	GAA850 FXN act	Calb FLC	Neddyl inh conf
CSc1nnc2c(=O)[nH]c(=O)n(C)c2n1	–	·	·	·	–	·	·
COc1ccc(S(=O)(=O)Nc2c(C(=O)O)[nH]c3ccc(OC)cc23)cc1	·	–	–	–	–	·	·
Cc1cc(=O)oc2c(C)c(OCC(=O)N(C)C)ccc12	41	–	–	–	–	–	–
Cc1ccc(Oc2ccc(S(=O)(=O)N3CCOCC3)cc2C(N)=O)c(-n2nc3ccccc3n2)c1	37.6	–	–	–	–	–	·
COc1ccc(-n2nc(C(=O)NCC(=O)NC(C)C)c3ccccc3c2=O)c(OC)c1	–	–	–	–	–	–	·
NNC(=O)c1ccc(CSc2cccc3cccnc23)cc1	43	–	–	–	–	–	+
COc1cccc2cc(-c3cn4cccc(C)c4n3)c(=O)oc12	42	–	–	–	–	–	–
COc1cccc(-c2cc(C(=O)Nc3ccccc3SC)no2)c1	·	–	–	–	–	–	·
COc1cc(C(=O)NNC(=S)NC(=O)c2ccc(F)cc2)cc(OC)c1OC	35	–	–	–	–	–	–
COc1ccc2oc(C(=O)NNC(=O)c3ccc(F)cc3)c(C)c2c1	42	–	–	–	–	–	·
CCN(C(=O)CSc1nc(C)cc(=O)[nH]1)C1CCCCC1	–	·	–	–	–	·	·
CCCCOc1ccc(C(=O)NCC(=O)N2CCN(C/C=C/c3ccccc3)CC2)cc1	–	·	·	·	–	·	·
COc1ccc(C2NC(=O)c3ccccc3O2)cc1 (stereo not drawn)	–	–	–	–	–	–	·
COc1ccc(NS(=O)(=O)c2cccc(C(=O)NN=Cc3ccc(O)c(OC)c3)c2)cc1	–	·	–	–	–	·	·
COc1ccc(C2CC(c3cccs3)=NN2C(=O)CSC2=NCCS2)cc1 (stereo not drawn)	43	–	–	–	–	–	–
O=C(NNC(=O)c1ccc2ccccc2c1O)NC1CCCCC1	41	–	·	·	–	?	–
Cc1cc(N2CCN(C)CC2)nc2ccc(NC(=O)CCC(=O)NCCC3=CCCCC3)cc12	45	·	–	–	–	·	–
COC(CNC(=O)c1ccc2nc(-c3ccccc3)c(-c3ccccc3)nc2c1)OC	49	–	–	–	–	–	+
Cc1c2ccccc2nc2ccccc12	50	–	–	–	–	–	–
CCCCC(=O)N(C)c1c(CC)nc2c(OCC(=O)C(C)(C)C)cccn12	–	·	·	·	–	·	·
CC(=O)c1cccc(Nc2nc(-c3cccnc3)cs2)c1	–	–	·	·	–	–	·
Clc1cccc(CNc2ccn3nc(-c4ccccc4Cl)cc3n2)c1	–	·	·	·	–	·	·
COc1ccc(-c2ccc(C(=O)NCc3ccc(C(F)(F)F)cc3)c3occc23)c(C)c1	40.1	·	·	·	–	·	–
CCCCn1c2nc3ccccc3nc2c2c(=O)n(-c3ccccc3)cnc21	47	–	–	–	–	–	–
CC1Cn2c(nnc2-c2ccccc2O)S1 (stereo not drawn)	–	–	–	–	–	–	·
SMILES	Neddylation inh	HIF activator	procasp3 activ	procasp7 counter	GAA850 FXN act	Calb FLC	Neddyl inh conf
COc1ccc([C@@H]2[C@@H]3C(=O)N(C(C)(C)C)C(=O)[C@@H]3[C@]3(Cc4ccccc4)C(=O)N(c4ccc(C(F)(F)F)cc4)C(=O)N23)cc1	–	–	–	–	–	–	·
CCCn1c(C)cc(/C=C(\C#N)C(=O)OCC(=O)Nc2cccc(S(N)(=O)=O)c2)c1C	63	·	–	–	–	·	–
COc1cc(NC(=O)c2cc(-c3ccco3)on2)c(OC)cc1Cl	41	–	–	–	–	–	–
C[C@H]1COc2cc(N3CCC[C@@H]3CO)ccc2S(=O)(=O)N1	–	·	·	·	·	·	·
O=C(NCCCN1CCCC1=O)c1c(O)nc2ccccn2c1=O	41	–	–	–	–	–	–
O=C(NC(=S)NNC(=O)c1ccccc1O)c1ccccc1	–	–	–	–	–	–	·
O=C1NC(Cc2ccc(O)cc2)c2nc3cc(Cl)ccc3c(=O)n2-c2cc(Cl)ccc21 (stereo not drawn)	–	·	·	·	–	·	·
O=C(NCCN1CCOCC1)c1cc(-c2ccc(F)cc2)on1	–	–	–	–	–	–	·
COCCCNC(=S)N(CCO)Cc1cc2cc3c(cc2[nH]c1=O)OCO3	40	–	·	·	–	–	–
CCc1nn(CC(=O)NCCC(C)C)c(=O)c2cc3c(OC)cccc3n12	40	–	–	–	–	–	–
CN(C)CCCNc1ccc(-c2cc(Nc3cccc(Cl)c3)ncn2)cn1	·	–	–	–	–	–	·
COCCCNC(=S)N(CCCO)Cc1cc2cc3c(cc2[nH]c1=O)OCO3	43	–	–	–	–	–	–
CCN(CC(=O)NCc1cccs1)C(=O)/C=C/c1cc(OC)c(OC)c(OC)c1	39	·	·	·	–	·	+
Brc1ccc(-c2ccc(/C=N/Nc3nc(N4CCOCC4)nc(N4CCOCC4)n3)o2)cc1	46	–	–	–	–	–	–
O=C(CNC(=O)c1ccccc1)N=Nc1c(O)[nH]c2ccc(Br)cc12	–	–	–	–	–	–	·
O=C(Nc1ccc2c(c1)C(=O)NC2=O)c1cccc(C(F)(F)F)c1	40	–	–	–	–	–	–
CCOc1ccc2[nH]c(=O)c(CN(CCO)Cc3nnnn3CCc3ccccc3)cc2c1	46	–	–	–	–	–	–
O=c1cc(-c2ccccc2)oc2ccccc12	–	·	–	–	–	·	·
O=C(NC(=S)Nc1ncc(Br)cc1Br)c1ccccc1	–	–	–	–	–	–	·
O=C(CNC(=O)c1ccc(Br)o1)NCC1COc2ccccc2O1 (stereo not drawn)	–	·	–	–	–	·	·
Cc1cc2c(c(N)n1)c(=O)oc1ccccc12	40	–	–	–	–	–	–
CCOC(=O)C1CCCN(C(=O)c2ccc3nc(-c4ccccc4)c(-c4ccccc4)nc3c2)C1 (stereo not drawn)	–	16.7	–	–	–	–	·
COCCOC(=O)C1=C(C)NC(C)=C(C(=O)OCCOC)C1/C=C/c1ccccc1OC	43	–	–	–	–	–	·
CC(C)CNc1oc(-c2ccccc2Cl)nc1C#N	42	–	–	–	–	–	–
